Results: PMC6800648 (Cell chemical biology, 2019)
One block for each molecule: values may come before it. Numbered stars: 1 amine (or outer) side, 2 acyl side, 3 side chain; on linkers, the order of the positions; unused ones are H or OH. Square brackets hold non-standard residues; d marks the D form. Peptide text beside a SMILES is read from it. * marks the point of attachment. NH(CH2CH2O)11C2H4NHBiotinyl = O=C(CCCC[C@@H]1SC[C@@H]2NC(=O)N[C@@H]21)NCCOCCOCCOCCOCCOCCOCCOCCOCCOCCOCCOCCN*; X2 = COc1ccc(CN(C)CCCC[C@H](N[*:1])C(=O)[*:2])cc1; X5 = CN(CCCC[C@H](N[*:1])C(=O)[*:2])Cc1ccc(F)cc1; X8 = O=C([C@H](CCCCN(C1CCC1)C1CCC1)N[*:1])[*:2]; X3 = CN(CCCC[C@H](N[*:1])C(=O)[*:2])Cc1ccccc1; X7 = CN(CCCC[C@H](N[*:1])C(=O)[*:2])C1CCCCC1; X1 = CCCN(CCCC[C@H](N[*:1])C(=O)[*:2])C(C)C; X6 = CN(CCCC[C@H](N[*:1])C(=O)[*:2])C1CCCC1; Lys(Et,iPr) = CCN(CCCC[C@H](N)C(=O)O)C(C)C; X4 = COC(C)N(C)CCCC[C@H](N[*:1])C(=O)[*:2]; Benzoyl(4-tBu) = CC(C)(C)c1ccc(C(=O)*)cc1; X9 = O=C([C@H](CCCCN1CCCCC1)N[*:1])[*:2]; Lys(Et2) = CCN(CC)CCCC[C@H](N)C(=O)O; Lys(Me2) = CN(C)CCCC[C@H](N)C(=O)O; NMeA = CN[C@@H](C)C(=O)O

How the values were obtained:
[1] = biological target: T1, CBX7 (Mus musculus, UniProt Q8VDS3); experiment: Polycomb in-vivo Assay; type: cell-based; details: for activity in the Polycomb in-vivo Assay (reactivation of GFP expression): 48-hour treatment, flow cytometry
T1 sequence (Q8VDS3 2-69 limits assumed): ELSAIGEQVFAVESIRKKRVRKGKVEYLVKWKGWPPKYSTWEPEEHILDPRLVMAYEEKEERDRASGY

[2] = biological target: T2, CBX7 chromodomain (Homo sapiens, UniProt O95931); experiment: Fluorescence polarization; type: biochemical; details: 30 μM CBX7 chromodomain, 100 nM FAM-ANRIL-RNA
T2 sequence (O95931 1-62): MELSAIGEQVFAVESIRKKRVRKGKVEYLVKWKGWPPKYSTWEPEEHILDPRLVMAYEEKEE
Outline: (§1)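 Buffer: 25 mM Tris-HCl pH 7.4, 100 mM NaCl, 0.05% Tween-20, 2 mM DTT; 100 nM FAM-dsDNA or FAM-ANRIL-RNA; 0.2% DMSO; 30 min at RT. Compound titration: eight-point three-fold series from 100 µM with 30 µM CBX7 chromodomain. Ratio mode: CBX7 and test compound co-diluted at fixed 3:1 from 300 µM/100 µM. Polarisation normalised to a no-protein control; α fitted by the Stockton-Ehlert allosteric model.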

[3] = biological target: T2, CBX7 chromodomain; experiment: Electrophoretic mobility shift assay; type: biochemical; details: EMSA, 150 mM CBX7 and 100 nM FAM-dsDNA probe, 1:3 ratio of compound to CBX7
Outline: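 Buffer: 25 mM Tris-HCl pH 7.4, 100 mM NaCl, 0.05% Tween-20, 2 mM DTT. Compound runs used 150 µM CBX7 with 100 nM FAM-DNA probe and 50 µM test compound (0.3% DMSO); protein-only runs used a three-fold CBX7 series. Binding 20 min on ice. Native 10% Tris-glycine gel at 100 V, 4°C, 90 min in the dark. FAM fluorescence imaged, then Coomassie-stained.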

[4] = biological target: T2, CBX7 chromodomain; experiment: Fluorescence polarization; type: biochemical; details: 30 μM CBX7 chromodomain, 100 nM FAM-dsDNA
Outline: as §1

[5] = tested on: canonical PRC1 complex; experiment: Chemiprecipitation; type: binding, human; details: PC3 cell lysates, western blot
Outline: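 PC3 cells in DMEM/F12 plus 10% FBS were grown to 80–90% confluency, trypsinised, PBS-washed twice, and lysed fresh or after flash freezing. Lysates were pulled down with biotinylated test compounds. Beads were boiled in Laemmli buffer at 95 °C for 3 min, with 1% input. Proteins were separated by SDS-PAGE and blotted to PVDF. Primary antibody overnight at 4°C; infrared secondaries (1:10,000).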

[6] = tested on: 120 purified Kme reader domains; experiment: Chromatin-associated domain array; type: binding; details: biotinylated ligand, fluorescently tagged streptavidin visualization
[7] = biological target: T3, CBX7 (Mus musculus, UniProt Q8VDS3); type: cell-based; details: TetOFF reporter cell line; UNC4976 compared to UNC3866 treatment
T3 sequence (Q8VDS3 1-158): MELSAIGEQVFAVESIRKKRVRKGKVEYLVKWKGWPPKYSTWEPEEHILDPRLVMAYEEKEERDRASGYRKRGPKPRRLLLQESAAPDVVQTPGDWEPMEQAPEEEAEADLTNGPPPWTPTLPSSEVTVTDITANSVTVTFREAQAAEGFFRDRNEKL

[8] = tested on: mESCs; experiment: CellTiter-Glo viability assay in mESCs; type: cell-based, mouse; details: 48 hr
Outline: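 Mouse ES cells, 5,000 per well, exposed in technical triplicate for 48 hr at 37°C to a ten-point three-fold dilution series prepared from 50 mM DMSO stocks (0.2% DMSO final). Media-only wells served as negative controls. After equilibrating at room temperature, CellTiter-Glo was added, with 2 min shaking and 10 min settling, then luminescence read.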

activity in the Polycomb in-vivo Assay (reactivation of GFP expression) [1]: inactive
effect on FAM-dsDNA binding to CBX7 [3]: did not observe enhancement
Compound: Cc1ccccc1Cn1c(=N)n(CC(O)c2ccc(Cl)c(Cl)c2)c2ccccc21.Cl (stereo not shown) [MS351, reference compound]
change of fluorescence polarization on compound titration [2]: did not observe increased fluorescence polarization
change of fluorescence polarization on compound titration [4]: did not observe increased fluorescence polarization

activity in the Polycomb in-vivo Assay (reactivation of GFP expression) [1]: inactive
change of fluorescence polarization on compound titration [2]: slight destabilizing effect
effect on FAM-dsDNA binding to CBX7 [3]: no effect
change of fluorescence polarization on compound titration [4]: slight destabilizing effect
Compound: COc1cccc(C(=O)N2CCN(C(=O)COc3cccc(C)c3)CC2)c1OC [MS452, reference compound]

Compound: CCN(CC)CCCC[C@H](NC(=O)[C@H](CC(C)C)NC(=O)[C@H](C)NC(=O)[C@H](Cc1ccccc1)NC(=O)c1ccc(C(C)(C)C)cc1)C(=O)N[C@@H](CO)C(=O)NCCOCCOCCOCCOCCOCCOCCOCCOCCOCCOCCOCCNC(=O)CCCC[C@@H]1SC[C@@H]2NC(=O)N[C@@H]21 [UNC4195, 4-(tert-butyl)-N-((2S,5S,8S,11S,14S)-11-(4-(diethylamino)butyl)-14-(hydroxymethyl)-8-isobutyl-5-methyl-3,6,9,12,15,53-hexaoxo-57-((3aS,4S,6aR)-2-oxohexahydro-1H-thieno[3,4-d]imidazol-4-yl)-1-phenyl-19,22,25,28,31,34,37,40,43,46,49-undecaoxa-4,7,10,13,16,52-hexaazaheptapentacontan-2-yl)benzamide, reference compound] ({Benzoyl(4-tBu)}-FAL[Lys(Et2)]S-{NH(CH2CH2O)11C2H4NHBiotinyl})
pulldown of canonical PRC1 components (CBX4, CBX7, CBX8, RING1B, BMI1) [5]: we detected pulldown of CBX4, CBX7, CBX8, RING1B, and BMI1
selectivity profile on CADOR microarray [6]: binding interactions were only detected for all five Polycomb CBX chromodomains and a small subset of CDY chromodomains

activity in the Polycomb in-vivo Assay (reactivation of GFP expression) [1]: inactive
derepression of the GFP reporter gene / maintenance of Polycomb silencing [7]: unaffected
effect on FAM-dsDNA binding to CBX7 [3]: no effect
Compound: CCN(CC)CCCC[C@H](NC(=O)[C@H](CC(C)C)NC(=O)[C@H](C)N(C)C(=O)[C@H](Cc1ccccc1)NC(=O)c1ccc(C(C)(C)C)cc1)C(=O)N[C@@H](CO)C(=O)OC [UNC4219, methyl N^2-N-((4-(tert-butyl)benzoyl)-L-phenylalanyl)-N-methyl-L-alanyl-L-leucyl-N^6,N^6-diethyl-L-lysyl-L-serinate, reference compound] ({Benzoyl(4-tBu)}-F[NMeA]L[Lys(Et2)]S-OMe)
mESC viability upon compound treatment [8]: non-toxic

EC50 [1]: 36.6 ± 1.14 µM
Compound: CCN(CCCC[C@H](NC(=O)[C@H](CC(C)C)NC(=O)[C@H](C)NC(=O)[C@H](Cc1ccccc1)NC(=O)c1ccc(C(C)(C)C)cc1)C(=O)N[C@@H](CO)C(=O)OC)C(C)C [UNC4941, methyl N^2-(4-(tert-butyl)benzoyl)-L-phenylalanyl-L-alanyl-L-leucyl-N^6-ethyl-N^6-isopropyl-L-lysyl-L-serinate] ({Benzoyl(4-tBu)}-FAL[Lys(Et,iPr)]S-OMe)

EC50 [1]: 26.5 ± 3.24 µM
Compound: CCCN(CCCC[C@H](NC(=O)[C@H](CC(C)C)NC(=O)[C@H](C)NC(=O)[C@H](Cc1ccccc1)NC(=O)c1ccc(C(C)(C)C)cc1)C(=O)N[C@@H](CO)C(=O)OC)C(C)C [UNC4971, methyl N^2-(4-(tert-butyl)benzoyl)-L-phenylalanyl-L-alanyl-L-leucyl-N^6-isopropyl-N^6-propyl-L-lysyl-L-serinate] ({Benzoyl(4-tBu)}-FAL[X1]S-OMe)

EC50 [1]: 105 ± 11.3 µM
Compound: COC(=O)[C@H](CO)NC(=O)[C@H](CCCCN(C)C)NC(=O)[C@H](CC(C)C)NC(=O)[C@H](C)NC(=O)[C@H](Cc1ccccc1)NC(=O)c1ccc(C(C)(C)C)cc1 [UNC5352, methyl N^2-(4-(tert-butyl)benzoyl)-L-phenylalanyl-L-alanyl-L-leucyl-N^6,N^6-dimethyl-L-lysyl-L-serinate] ({Benzoyl(4-tBu)}-FAL[Lys(Me2)]S-OMe)

EC50 [1]: 13.7 ± 0.535 µM
Compound: COC(=O)[C@H](CO)NC(=O)[C@H](CCCCN(C1CCC1)C1CCC1)NC(=O)[C@H](CC(C)C)NC(=O)[C@H](C)NC(=O)[C@H](Cc1ccccc1)NC(=O)c1ccc(C(C)(C)C)cc1 [UNC6370, methyl N^2-(4-(tert-butyl)benzoyl)-L-phenylalanyl-L-alanyl-L-leucyl-N^6,N^6-dicyclobutyl-L-lysyl-L-serinate] ({Benzoyl(4-tBu)}-FAL[X8]S-OMe)

EC50 [1]: ~20 µM
Compound: COC(=O)[C@H](CO)NC(=O)[C@H](CCCCN(C)C1CCCC1)NC(=O)[C@H](CC(C)C)NC(=O)[C@H](C)NC(=O)[C@H](Cc1ccccc1)NC(=O)c1ccc(C(C)(C)C)cc1 [UNC6371, methyl N^2-(4-(tert-butyl)benzoyl)-L-phenylalanyl-L-alanyl-L-leucyl-N^6-cyclopentyl-N^6-methyl-L-lysyl-L-serinate] ({Benzoyl(4-tBu)}-FAL[X6]S-OMe)

EC50 [1]: 4.59 ± 0.292 µM
Compound: COC(=O)[C@H](CO)NC(=O)[C@H](CCCCN(C)C1CCCCC1)NC(=O)[C@H](CC(C)C)NC(=O)[C@H](C)NC(=O)[C@H](Cc1ccccc1)NC(=O)c1ccc(C(C)(C)C)cc1 [UNC6372, methyl N^2-(4-(tert-butyl)benzoyl)-L-phenylalanyl-L-alanyl-L-leucyl-N^6-cyclohexyl-N^6-methyl-L-lysyl-L-serinate] ({Benzoyl(4-tBu)}-FAL[X7]S-OMe)

EC50 [1]: 33.1 ± 1.9 µM
Compound: COC(=O)[C@H](CO)NC(=O)[C@H](CCCCN1CCCCC1)NC(=O)[C@H](CC(C)C)NC(=O)[C@H](C)NC(=O)[C@H](Cc1ccccc1)NC(=O)c1ccc(C(C)(C)C)cc1 [UNC6374, methyl ((S)-2-((S)-2-((S)-2-((S)-2-(4-(tert-butyl)benzamido)-3-phenylpropanamido)propanamido)-4-methylpentanamido)-6-(piperidin-1-yl)hexanoyl)-L-serinate] ({Benzoyl(4-tBu)}-FAL[X9]S-OMe)

EC50 [1]: 2.36 ± 0.115 µM
Compound: COC(=O)[C@H](CO)NC(=O)[C@H](CCCCN(C)Cc1ccccc1)NC(=O)[C@H](CC(C)C)NC(=O)[C@H](C)NC(=O)[C@H](Cc1ccccc1)NC(=O)c1ccc(C(C)(C)C)cc1 [UNC6375, methyl N^6-benzyl-N^2-(4-(tert-butyl)benzoyl)-L-phenylalanyl-L-alanyl-L-leucyl-N^6-methyl-L-lysyl-L-serinate] ({Benzoyl(4-tBu)}-FAL[X3]S-OMe)

EC50 [1]: 2.22 ± 0.194 µM
Compound: COC(=O)[C@H](CO)NC(=O)[C@H](CCCCN(C)Cc1ccc(F)cc1)NC(=O)[C@H](CC(C)C)NC(=O)[C@H](C)NC(=O)[C@H](Cc1ccccc1)NC(=O)c1ccc(C(C)(C)C)cc1 [UNC6376, methyl N^2-(4-(tert-butyl)benzoyl)-L-phenylalanyl-L-alanyl-L-leucyl-N^6-(4-fluorobenzyl)-N^6-methyl-L-lysyl-L-serinate] ({Benzoyl(4-tBu)}-FAL[X5]S-OMe)

EC50 [1]: 23.7 ± 1.74 µM
Compound: COC(=O)[C@H](CO)NC(=O)[C@H](CCCCN(C)C(C)OC)NC(=O)[C@H](CC(C)C)NC(=O)[C@H](C)NC(=O)[C@H](Cc1ccccc1)NC(=O)c1ccc(C(C)(C)C)cc1 (stereo partly drawn) [UNC6481, methyl N^2-(4-(tert-butyl)benzoyl)-L-phenylalanyl-L-alanyl-L-leucyl-N^6-(1-methoxyethyl)-N^6-methyl-L-lysyl-L-serinate] ({Benzoyl(4-tBu)}-FAL[X4]S-OMe)

EC50 [1]: 2.06 ± 0.135 µM
Compound: COC(=O)[C@H](CO)NC(=O)[C@H](CCCCN(C)Cc1ccc(OC)cc1)NC(=O)[C@H](CC(C)C)NC(=O)[C@H](C)NC(=O)[C@H](Cc1ccccc1)NC(=O)c1ccc(C(C)(C)C)cc1 [UNC6483, methyl N^2-(4-(tert-butyl)benzoyl)-L-phenylalanyl-L-alanyl-L-leucyl-N^6-(4-methoxybenzyl)-N^6-methyl-L-lysyl-L-serinate] ({Benzoyl(4-tBu)}-FAL[X2]S-OMe)
